Results reported in ChEMBL document CHEMBL4513216, “Probing the Open Global Health Chemical Diversity Library for Multistage-Active Starting Points for Next-Generation Antimalarials” (ACS Infect Dis, 2020).

Test: Toxicity liver stage against HepG2, at 10uM
Assay type: cell-based
Parameters: test concentration 10 uM, cell line HepG2-A16-CD81EGFP
Settings: human, HepG2-A16-CD81EGFP cells; read-out: INHIBITION
Method in brief: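 Uninfected HepG2-A16-CD81EGFP cells, 3 × 10^3 per well, 1536-well, plated on prespotted compound at 10 μM final, parasite-free screening media added to match infected plates; puromycin 10 μM positive, DMSO 0.5% negative; run in parallel with 48 h PbLuc assay at 37 °C, 5% CO2; viability by CellTiter-Glo luminescence, normalized to controls.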

O=C(NS(=O)(=O)c1ccccc1)c1ccccc1F
cytotoxicity at 10 µM: 11.4%

CC[C@H]1CN2CC[C@H]1C[C@@H]2CNCc1cccc(C#N)c1
cytotoxicity at 10 µM: 5.96%

Cc1nc(-c2ccc(S(=O)(=O)N3CCOCC3)cc2)co1
cytotoxicity at 10 µM: -9.52%

CC(=O)c1cccc(NC(=O)C2CN(S(=O)(=O)C3CC3)C2)c1
cytotoxicity at 10 µM: 3.62%

COC(=O)c1sccc1S(=O)(=O)NCCC(O)c1ccco1 (stereo unspecified)
cytotoxicity at 10 µM: -5.98%

COc1ccc(CC(=O)Nc2c(C)nc(N3CCCC3)nc2C)cc1
cytotoxicity at 10 µM: 2.05%

COCCC(=O)N1C[C@H]2CN(Cc3cccc(C)c3)C(=O)[C@H]2C1
cytotoxicity at 10 µM: 2.05%

Cc1cccc(CN2C[C@@H]3CN(C(=O)C4CC=CC4)C[C@@H]3C2=O)n1
cytotoxicity at 10 µM: 2%

CN1CCN(C(=O)N2CCCC2)Cc2cccnc21
cytotoxicity at 10 µM: -3.66%

Fc1cnc(N2CCCC3(CCN(c4ncccn4)C3)C2)nc1 (stereo unspecified)
cytotoxicity at 10 µM: -113%

Cc1nn(CCCNC(=O)C2CCN(S(C)(=O)=O)CC2)c(Cl)c1Cl
cytotoxicity at 10 µM: -11.3%

CCn1nc(C)c(CN2CCNCC2)c1C
cytotoxicity at 10 µM: 6.4%

CC(C)c1cc(C(=O)N2CCN(c3ncc4c(n3)CCOC4)CC2)on1
cytotoxicity at 10 µM: 1.57%

Cc1ccnc(C2CN(Cc3cnn(-c4ccccc4C(=O)O)c3)C2)n1
cytotoxicity at 10 µM: 6%

O=C(c1cc(-n2cccn2)ccc1Cl)N1CCCC(N2CCCC2)C1 (stereo unspecified)
cytotoxicity at 10 µM: 1.86%

CNc1cc(C2CCCN2C(=O)CCc2cnn(C)c2C)ccn1 (stereo unspecified)
cytotoxicity at 10 µM: 5.98%

O=C(CCn1c(C(F)F)cc2cccnc21)NC1CCCCC1
cytotoxicity at 10 µM: -27.9%

CC(C)CNC(=O)C1(Cc2ccccc2-c2cccs2)CCNC1 (stereo unspecified)
cytotoxicity at 10 µM: -31.2%

Cc1cc(-c2cnc(N3CCNC(=O)C3)nc2-c2ccoc2C)on1
cytotoxicity at 10 µM: -25.5%

CC(=O)N1CCCC1c1cccc(Cc2ccccc2F)n1 (stereo unspecified)
cytotoxicity at 10 µM: -1.44%

COC(=O)N1CCC(NC(=O)c2cc(S(N)(=O)=O)ccc2C)CC1
cytotoxicity at 10 µM: -1.22%

CN(Cc1cccs1)C(=O)CN1C(=O)c2cc(Cl)c(Cl)cc2C1=O
cytotoxicity at 10 µM: -6.13%

O=C(NCCc1cc(F)ccc1F)NCC(O)C1CC1 (stereo unspecified)
cytotoxicity at 10 µM: -2.99%

Cc1ccc(CNC(C)(C)c2noc(C(C)(C)C)n2)o1
cytotoxicity at 10 µM: -9.02%

COc1ccccc1CC(C)CC(=O)N(C)Cc1cc(C)on1 (stereo unspecified)
cytotoxicity at 10 µM: 3.8%

Cc1ccc(Cl)cc1NS(=O)(=O)c1cc(C(N)=O)n(C)c1
cytotoxicity at 10 µM: 3.8%

O=C1NCCCCC1NC(=O)C1(c2ccc3c(c2)OCCO3)CCCC1 (stereo unspecified)
cytotoxicity at 10 µM: 0.969%

CCCC(C#N)NC(=O)CCCOc1cccc(C(C)=O)c1 (stereo unspecified)
cytotoxicity at 10 µM: -46.2%

COc1ccc2c(c1)NC(=O)C2OC(=O)CCc1ccc(F)cc1 (stereo unspecified)
cytotoxicity at 10 µM: -4.71%

COC(=O)N1CCCC(NC(=O)NCc2cccc(C)n2)C1 (stereo unspecified)
cytotoxicity at 10 µM: -8.62%

O=C(NCC(O)COc1ccc(C(F)(F)F)cc1)Nc1nncs1 (stereo unspecified)
cytotoxicity at 10 µM: -14.2%

COCc1nc2cc(NCc3csc(C)n3)ccc2o1
cytotoxicity at 10 µM: 0.873%

CCn1cc(CNCC(c2ccc(C)s2)N2CCOCC2)cn1 (stereo unspecified)
cytotoxicity at 10 µM: -8.65%

N#Cc1cccnc1NCCNC(=O)N1CCSCC1
cytotoxicity at 10 µM: -1.22%

Cc1nc(C)n(C2CCCN(C(=O)CCn3cncn3)C2)n1 (stereo unspecified)
cytotoxicity at 10 µM: -4.24%

Cc1cc(N2CCOCC2)ccc1NC(C)c1nc(C(C)(C)C)no1 (stereo unspecified)
cytotoxicity at 10 µM: -12.7%

CCc1nnc2n1CC(CNCc1nnc(C(C)(C)C)o1)CC2 (stereo unspecified)
cytotoxicity at 10 µM: 3.18%

CC(C)(C#N)CCCS(=O)(=O)c1nccn1-c1cccc(F)c1
cytotoxicity at 10 µM: -1.12%

COCC(=O)NC(c1ccc(Cl)cc1)c1noc(C)n1 (stereo unspecified)
cytotoxicity at 10 µM: 6.66%

N#CCCN(Cc1ccccn1)C(=O)Nc1cccnc1
cytotoxicity at 10 µM: 0.525%

CC(NCCn1c(=O)oc2ccccc21)c1ccccn1 (stereo unspecified)
cytotoxicity at 10 µM: -7.1%

O=C(CCC(=O)c1ccccc1)NC1(C(=O)NCC2CC2)CCCC1
cytotoxicity at 10 µM: 2.26%

O=C(O)c1ccc(S(=O)(=O)Nc2ccccc2F)c(F)c1
cytotoxicity at 10 µM: 5.51%

COCC1CC2(CCN(Cc3nc(C)cs3)CC2)CO1 (stereo unspecified)
cytotoxicity at 10 µM: -111%

O=C(c1ccc(F)c(F)c1)N1CCC[C@]2(C[C@@H](OCC3CC3)CO2)C1
cytotoxicity at 10 µM: -70.1%

CC(C)NC(=O)C1CN(C(=O)Nc2ccc(F)cc2)CC12CCOCC2 (stereo unspecified)
cytotoxicity at 10 µM: -80.9%

Cc1noc(C)c1CN1CCO[C@H]2CN(Cc3cccnc3)C[C@H]21
cytotoxicity at 10 µM: -2.61%

COCC(=O)N1CC[C@@H](N2CCOCC2)[C@@H]1Cc1ccccc1
cytotoxicity at 10 µM: -3.06%

Cc1cccnc1NCCNC(=O)c1cnc(-c2cccs2)nc1O
cytotoxicity at 10 µM: 4.62%

CC[C@H](CO)NC(=O)c1coc(COc2cccc(F)c2F)n1
cytotoxicity at 10 µM: 3.08%

CN1CCC(N(C)C[C@H]2CC[C@@H](Cc3ccc4c(cnn4C)c3)O2)CC1
cytotoxicity at 10 µM: 5.03%

CCn1cncc1Cn1cccc(C(F)(F)F)c1=O
cytotoxicity at 10 µM: -20.7%

COCCN1CCCC(O)(CN2CCN(c3ccncc3C)CC2)C1=O (stereo unspecified)
cytotoxicity at 10 µM: -6.45%

Cc1ccc(-c2nc(CNS(=O)(=O)N(C)C)[nH]c2-c2ccccn2)cc1
cytotoxicity at 10 µM: -0.678%

Cc1ccsc1CN(CCN(C)C)C(=O)c1ccccc1C#N
cytotoxicity at 10 µM: -119%

CCc1cc(-c2cc[nH]n2)nc(N2CCCC2)n1
cytotoxicity at 10 µM: 0.255%

Cc1ncsc1CN1CCn2nc(CCC(=O)N3CCCC3)cc2C1
cytotoxicity at 10 µM: -22.2%

COC(=O)c1cccc(CN(C)C(C)c2ccccn2)c1 (stereo unspecified)
cytotoxicity at 10 µM: 5.85%

CCC1CN(C(=O)c2ccccc2C(C)=O)CCN1C(C)C (stereo unspecified)
cytotoxicity at 10 µM: 0.684%

CCSCC(C)NCc1nn(C)c2ccc(C)cc12 (stereo unspecified)
cytotoxicity at 10 µM: 1.71%

COC(=O)[C@@H](NC(=O)c1coc(COc2cccc(F)c2F)n1)C(C)C
cytotoxicity at 10 µM: 1.31%

N#Cc1ccc(NCc2cc3n(n2)CCCN(C(=O)C2CCC2)C3)nc1
cytotoxicity at 10 µM: -127%

c1cc(-c2cn[nH]c2)ccc1CN1CCNCC1
cytotoxicity at 10 µM: 0.866%

Cc1ccccc1CN(CCO)Cc1ncc[nH]1
cytotoxicity at 10 µM: -3.97%

COCc1cc(CNC(=O)c2cccc3c2OCC3)n[nH]1
cytotoxicity at 10 µM: 8.97%

Cc1cc(C)c(CNC(=O)CC2CCCO2)c(=O)[nH]1 (stereo unspecified)
cytotoxicity at 10 µM: -10.7%

Cc1nccc(C(=O)NC(CN2CCCC2=O)c2ccccc2)n1 (stereo unspecified)
cytotoxicity at 10 µM: 8.01%

Cc1cc(CN2CCN(C(=O)NC(C)c3ccncc3)CC2)on1 (stereo unspecified)
cytotoxicity at 10 µM: -5.66%

CC(Cn1cccn1)NC(=O)Nc1nnc(C2CC2)s1 (stereo unspecified)
cytotoxicity at 10 µM: -1.71%

Cc1nc(C2CCCN(C(=O)c3ccc(Cn4cccn4)o3)C2)no1 (stereo unspecified)
cytotoxicity at 10 µM: -6.38%

CCOc1ccc(Cl)c(C(=O)NCc2ccc(C(=O)NC)cc2)n1
cytotoxicity at 10 µM: -9.88%

COCC(O)CN(C)C(=O)NC1CCN(Cc2ccccn2)CC1 (stereo unspecified)
cytotoxicity at 10 µM: -0.0353%

COc1ncccc1NC(=O)NCC1CCS(=O)(=O)C1 (stereo unspecified)
cytotoxicity at 10 µM: -9.16%

Cc1ccc(CN2C[C@H](OCCN(C)C)[C@H]3COC[C@H]32)o1
cytotoxicity at 10 µM: 1.6%

Cc1ccc(CN2C[C@@H]3COC[C@H](C(=O)N4CCCCO4)[C@@H]3C2)o1
cytotoxicity at 10 µM: 3.37%

COCCN1CCCC2(CCC(=O)N2Cc2cccnc2)C1 (stereo unspecified)
cytotoxicity at 10 µM: 4.32%

Cc1cccc(CN2C(=O)CC[C@@H]3[C@H]2CCN3C(=O)c2ccsc2)n1
cytotoxicity at 10 µM: -85.7%

O=C(c1ccc[nH]1)N1CCc2c(COCC3CC3)cncc2C1
cytotoxicity at 10 µM: 5.71%

Cn1cc(CN2CCC3(CC2)NC(=O)CC3c2ccncc2)cn1 (stereo unspecified)
cytotoxicity at 10 µM: -2.1%

CC(C)c1nn(C)cc1CNCc1cccnc1N(C)C
cytotoxicity at 10 µM: -1.96%

Cc1cccc(CN2C(=O)C[C@H]3[C@@H]2CCN3Cc2nccs2)n1
cytotoxicity at 10 µM: -2.92%
